# Columns and labels:
# Rattus norvegicus [1] = organism: Rattus norvegicus; test: In vitro agonist activity against [Ca2+] uptake in neonatal rat cultured spinal sensory neurons; assay type: functional
# In short: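 Neonatal rat dorsal root ganglia were dissociated with collagenase then trypsin and cultured with 10% horse serum, 1 μg/mL NGF and 48 h of 10^-4 M cytosine arabinoside. Assays used 3–7-day cultures washed in Ca-free HEPES-buffered BSS (pH 7.4). Compound with 10 μCi/mL 45Ca2+ and 1% DMSO was applied for 10 min at room temperature; SDS extract was scintillation counted. Medium-only background; EC50 from ≥6 replicates/concentration.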
# Rattus norvegicus [2] = organism: Rattus norvegicus; test: In vitro antagonist activity against [Ca2+] uptake in neonatal rat cultured spinal sensory neurons; assay type: functional
# In short: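 Cultured neonatal rat DRG neurons (3–7 days old, non-neuronal cells removed with cytosine arabinoside) were washed in Ca-free HEPES BSS, pH 7.4. 45Ca2+ uptake stimulated by a fixed 0.5 μM agent was measured with test compound in 1% DMSO over 10 min at room temperature. Cells were lysed with SDS and scintillation counted. IC50 is 50% reduction of the evoked response, from ≥6 replicates/concentration.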
SMILES,EC50 (Rattus norvegicus [1]),IC50 (Rattus norvegicus [2])
Oc1cc2c(cc1O)CN(C(=S)NCCc1ccc(Cl)cc1)CC2,290 nM,
Oc1ccc2c(c1O)CCN(C(=S)NCCc1ccc(Cl)cc1)C2,> 100000 nM,440 nM
COc1cc2c(cc1O)CN(/C(S)=N/CCc1ccc(Cl)cc1)C2,> 100000 nM,> 100000 nM
CCCCCCCC/N=C(\S)NCc1ccc(O)c(OC)c1,60 nM,
COc1cc2c(cc1OC)CN(/C(S)=N/CCc1ccc(Cl)cc1)CCC2,> 100000 nM,6990 nM
Oc1cc2c(cc1O)CN(C(=S)NCCc1ccc(Cl)cc1)C2,550 nM,
COc1cc2c(cc1O)CN(/C(S)=N/CCc1ccc(Cl)cc1)CC2,1230 nM,
CCCCCCCC/N=C(\S)N1CCc2c(ccc(O)c2O)C1,> 100000 nM,3480 nM
COc1cc(C/N=C(\S)NCCc2ccc(Cl)cc2)ccc1O,60 nM,
Oc1cc2c(cc1O)CN(C(=S)NCCc1ccc(Cl)cc1)CCC2 [CAPSAZEPINE],> 100000 nM,420 nM
CCCCCCCC/N=C(\S)N1CCc2cc(O)c(O)cc2C1,740 nM,
COc1cc2c(cc1O)CCN(/C(S)=N/CCc1ccc(Cl)cc1)C2,1090 nM,1230 nM
Oc1ccc(CNC(=S)NCCc2ccc(Cl)cc2)cc1O,100 nM,
